Measurements from ChEMBL document CHEMBL4689842, “EUbOPEN Chemogenomics Library wave 1” (2021).
Values joined by “and” are separate entries in the source; they are usually repeats but may differ in a detail not shown here. Equal entries are not always repeated.

Key:
Assay type in all cases: toxicity, cell-based
U2OS [1] = assay: Incucyte cell viability with U2OS; details: human, 10 µM, compound concentration 10 uM; further: filed as whole numbers so only -1 and 0 and 1 occur
Fibroblast [2] = assay: Incucyte cell viability with human fibroblast; details: 10 µM, compound concentration 10 uM; further: filed as whole numbers so only -1 and 0 and 1 occur
U2OS [3] = assay: Multiplex assay against U2OS; details: human, 1 µM, compound concentration 1 uM
Method in brief: (§1)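 Per cents of healthy-nucleus cells form the tubulin, mitochondrial-mass and membrane-permeability phenotype values. Live cells were stained at seeding with Hoechst33342, BioTracker Green Microtubule Cytoskeleton Dye, MitoTracker Red and Annexin V Alexa Fluor 680. After compound addition they were imaged on a CQ1 microscope at 37°C and 5% CO2, and CellPathfinder machine-learning gating split them into Hoechst high-intensity objects or normal cells, normal cells into healthy, pyknosed or fragmented nuclei, and pyknosed cells into mitotic or apoptotic.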

HEK-293T = assay: Incucyte cell viability with HEK293T; details: human, 10 µM, compound concentration 10 uM; further: filed as whole numbers so only -1 and 0 and 1 occur
Fibroblast [4] = assay: Multiplex assay against human fibroblast; details: 1 µM, compound concentration 1 uM; method in brief: as §1
[5] = 0 h, replicate number 1, timepoint 0 hours
[6] = 6 h, replicate number 1, timepoint 6 hours
[7] = 12 h, replicate number 1, timepoint 12 hours
[8] = 18 h, replicate number 1, timepoint 18 hours
[9] = 24 h, replicate number 1, timepoint 24 hours
[10] = 0 h, replicate number 2, timepoint 0 hours
[11] = 6 h, replicate number 2, timepoint 6 hours
[12] = 12 h, replicate number 2, timepoint 12 hours
[13] = 18 h, replicate number 2, timepoint 18 hours
[14] = 24 h, replicate number 2, timepoint 24 hours

CS(=O)(=O)N1CCN(Cc2cc3nc(-c4cccc5[nH]ncc45)nc(N4CCOCC4)c3s2)CC1 [PICTILISIB]
Growth Rate (U2OS [1]; [5]): 0 | Growth Rate (U2OS [1]; [6]): 0 | Growth Rate (U2OS [1]; [7]): 0 | Growth Rate (U2OS [1]; [8]): 0 | Growth Rate (U2OS [1]; [9]): 0 | Growth Rate (Fibroblast [2]; [10]): 1 | Growth Rate (Fibroblast [2]; [6]): 0 | Growth Rate (Fibroblast [2]; [7]): 0 | Growth Rate (Fibroblast [2]; [8]): 0 | Growth Rate (Fibroblast [2]; [9]): 0 | Population Apoptotic (%) (U2OS [3]; 12 h, replicate 1): 69% and 53% | Population Fragmented Nuclei (%) (U2OS [3]; 12 h, replicate 1): 22% and 12% | Population Healthy Nuclei (%) (U2OS [3]; 12 h, replicate 1): 35% and 77% | Population Hoechst High Intensity Objects (%) (U2OS [3]; 12 h, replicate 1): 4% | Population Membrane Permeable-Phenotype (%) (U2OS [3]; 12 h, replicate 1): 47% and 40% | Population Mitotic Cells (%) (U2OS [3]; 12 h, replicate 1): 30% and 46% | Population Normal (%) (U2OS [3]; 12 h, replicate 1): 95% and 96% | Population Tubulin-Different-Phenotype (%) (U2OS [3]; 12 h, replicate 1): 100% and 49% | Total Cell Count (U2OS [3]; 12 h, replicate 1): 150 and 194 | Population Apoptotic (%) (U2OS [3]; 12 h, replicate 2): 74% and 45% | Population Fragmented Nuclei (%) (U2OS [3]; 12 h, replicate 2): 13% | Population Healthy Nuclei (%) (U2OS [3]; 12 h, replicate 2): 26% and 78% | Population Hoechst High Intensity Objects (%) (U2OS [3]; 12 h, replicate 2): 24% and 14% | Population Membrane Permeable-Phenotype (%) (U2OS [3]; 12 h, replicate 2): 55% and 27% | Population Mitotic Cells (%) (U2OS [3]; 12 h, replicate 2): 25% and 54% | Population Normal (%) (U2OS [3]; 12 h, replicate 2): 75% and 86% | Total Cell Count (U2OS [3]; 12 h, replicate 2): 91 | Population Apoptotic (%) (U2OS [3]; 24 h, replicate 1): 91% and 73% | Population Fragmented Nuclei (%) (U2OS [3]; 24 h, replicate 1): 16% and 11% | Population Membrane Permeable-Phenotype (%) (U2OS [3]; 24 h, replicate 1): 84% and 29% | Population Normal (%) (U2OS [3]; 24 h, replicate 1): 77% and 97% | Total Cell Count (U2OS [3]; 24 h, replicate 1): 190 and 175 | Population Apoptotic (%) (U2OS [3]; 24 h, replicate 2): 94% and 86% | Population Fragmented Nuclei (%) (U2OS [3]; 24 h, replicate 2): 21% and 13% | Population Healthy Nuclei (%) (U2OS [3]; 24 h, replicate 2): 28% and 75% | Population Hoechst High Intensity Objects (%) (U2OS [3]; 24 h, replicate 2): 23% and 10% | Population Mitotic Cells (%) (U2OS [3]; 24 h, replicate 2): 5% and 13% | Population Normal (%) (U2OS [3]; 24 h, replicate 2): 76% and 89% | Total Cell Count (U2OS [3]; 24 h, replicate 2): 159 and 98 | Growth Rate (HEK-293T; [6]): 0 | Growth Rate (HEK-293T; [7]): 0 | Growth Rate (HEK-293T; [8]): 0 | Growth Rate (HEK-293T; [9]): 0 | Population Apoptotic (%) (Fibroblast [4]; 12 h, replicate 1): 64% and 41% | Population Fragmented Nuclei (%) (Fibroblast [4]; 12 h, replicate 1): 35% and 14% | Population Healthy Nuclei (%) (Fibroblast [4]; 12 h, replicate 1): 45% and 47% | Population Membrane Permeable-Phenotype (%) (Fibroblast [4]; 12 h, replicate 1): 5% and 11% | Population Mitochondria Different-Phenotype (%) (Fibroblast [4]; 12 h, replicate 1): 11% and 25% | Population Mitotic Cells (%) (Fibroblast [4]; 12 h, replicate 1): 35% and 58% | Population Normal (%) (Fibroblast [4]; 12 h, replicate 1): 83% and 50% | Population Pyknosed Nuclei (%) (Fibroblast [4]; 12 h, replicate 1): 18% and 37% | Total Cell Count (Fibroblast [4]; 12 h, replicate 1): 234 and 214 | Population Apoptotic (%) (Fibroblast [4]; 12 h, replicate 2): 80% and 35% | Population Fragmented Nuclei (%) (Fibroblast [4]; 12 h, replicate 2): 72% and 48% | Population Healthy Nuclei (%) (Fibroblast [4]; 12 h, replicate 2): 18% and 22% | Population Hoechst High Intensity Objects (%) (Fibroblast [4]; 12 h, replicate 2): 38% and 35% | Population Membrane Permeable-Phenotype (%) (Fibroblast [4]; 12 h, replicate 2): 18% and 9% | Population Normal (%) (Fibroblast [4]; 12 h, replicate 2): 61% and 64% | Total Cell Count (Fibroblast [4]; 12 h, replicate 2): 94 and 76 | Population Apoptotic (%) (Fibroblast [4]; 24 h, replicate 1): 65% and 68% | Population Fragmented Nuclei (%) (Fibroblast [4]; 24 h, replicate 1): 38% and 24% | Population Healthy Nuclei (%) (Fibroblast [4]; 24 h, replicate 1): 49% and 38% | Population Hoechst High Intensity Objects (%) (Fibroblast [4]; 24 h, replicate 1): 21% and 44% | Population Membrane Permeable-Phenotype (%) (Fibroblast [4]; 24 h, replicate 1): 4% and 2% | Population Mitotic Cells (%) (Fibroblast [4]; 24 h, replicate 1): 34% and 31% | Population Normal (%) (Fibroblast [4]; 24 h, replicate 1): 78% and 55% | Total Cell Count (Fibroblast [4]; 24 h, replicate 1): 258 and 181 | Population Apoptotic (%) (Fibroblast [4]; 24 h, replicate 2): 80% and 73% | Population Fragmented Nuclei (%) (Fibroblast [4]; 24 h, replicate 2): 63% and 56% | Population Healthy Nuclei (%) (Fibroblast [4]; 24 h, replicate 2): 25% and 9% | Population Hoechst High Intensity Objects (%) (Fibroblast [4]; 24 h, replicate 2): 36% and 43% | Population Mitotic Cells (%) (Fibroblast [4]; 24 h, replicate 2): 20% and 26% | Population Normal (%) (Fibroblast [4]; 24 h, replicate 2): 63% and 56% | Population Tubulin-Different-Phenotype (%) (Fibroblast [4]; 24 h, replicate 2): 27% and 50% | Total Cell Count (Fibroblast [4]; 24 h, replicate 2): 69 and 78

CC(C)Oc1ccc(-c2nn([C@@H](C)c3oc4ccc(F)cc4c(=O)c3-c3cccc(F)c3)c3ncnc(N)c23)cc1F [UMBRALISIB]
Growth Rate (U2OS [1]; [5]): 0 | Growth Rate (U2OS [1]; [6]): 0 | Growth Rate (U2OS [1]; [11]): 1 | Growth Rate (U2OS [1]; [7]): 0 | Growth Rate (U2OS [1]; [12]): 1 | Growth Rate (U2OS [1]; [8]): 0 | Growth Rate (U2OS [1]; [13]): 1 | Growth Rate (U2OS [1]; [9]): 0 | Growth Rate (U2OS [1]; [14]): 1 | Growth Rate (Fibroblast [2]; [6]): 1 | Growth Rate (Fibroblast [2]; [11]): 0 | Growth Rate (Fibroblast [2]; [7]): 1 | Growth Rate (Fibroblast [2]; [12]): 0 | Growth Rate (Fibroblast [2]; [8]): 1 | Growth Rate (Fibroblast [2]; [9]): 1 | Growth Rate (HEK-293T; [5]): 1 | Growth Rate (HEK-293T; [10]): 0 | Growth Rate (HEK-293T; [6]): 0 | Growth Rate (HEK-293T; [7]): 0 | Growth Rate (HEK-293T; [8]): 0 | Growth Rate (HEK-293T; [9]): 0

Nc1nc(NCc2ccccc2)nc(-c2cccc(CO)c2)n1 [ZINC32547799]
Growth Rate (U2OS [1]; [5]): 0 | Growth Rate (U2OS [1]; [11]): 0 | Growth Rate (U2OS [1]; [7]): 1 | Growth Rate (U2OS [1]; [8]): 1 | Growth Rate (U2OS [1]; [9]): 1 | Growth Rate (Fibroblast [2]; [5]): 0 | Growth Rate (Fibroblast [2]; [6]): 0 | Growth Rate (Fibroblast [2]; [7]): 0 | Growth Rate (Fibroblast [2]; [12]): 1 | Growth Rate (Fibroblast [2]; [8]): 0 | Growth Rate (Fibroblast [2]; [9]): 0 | Growth Rate (Fibroblast [2]; [14]): 1 | Growth Rate (HEK-293T; [5]): 0 | Growth Rate (HEK-293T; [6]): 0 | Growth Rate (HEK-293T; [7]): 0 | Growth Rate (HEK-293T; [8]): 0 | Growth Rate (HEK-293T; [9]): 0

Nc1nc(NCCc2ccc(O)cc2)nc2nc(-c3ccco3)nn12 [ZM-241385]
Growth Rate (U2OS [1]; [10]): 0 | Growth Rate (U2OS [1]; [6]): 0 | Growth Rate (U2OS [1]; [7]): 0 | Growth Rate (U2OS [1]; [12]): 1 | Growth Rate (U2OS [1]; [8]): 0 | Growth Rate (U2OS [1]; [13]): 1 | Growth Rate (U2OS [1]; [9]): 0 | Growth Rate (U2OS [1]; [14]): 1 | Growth Rate (Fibroblast [2]; [5]): 0 | Growth Rate (Fibroblast [2]; [10]): 1 | Growth Rate (Fibroblast [2]; [11]): 0 | Growth Rate (Fibroblast [2]; [7]): 1 | Growth Rate (Fibroblast [2]; [12]): 0 | Growth Rate (Fibroblast [2]; [8]): 1 | Growth Rate (Fibroblast [2]; [13]): 0 | Growth Rate (Fibroblast [2]; [9]): 1 | Growth Rate (HEK-293T; [5]): 1 | Growth Rate (HEK-293T; [10]): 0 | Growth Rate (HEK-293T; [6]): 0 | Growth Rate (HEK-293T; [7]): 0 | Growth Rate (HEK-293T; [8]): 0 | Growth Rate (HEK-293T; [9]): 0
